RAM network inh: blocks the yeast RAM network. S. cerevisiae dse1pr::URA3 reporter, 5-FOA growth OD615, 2 d; analog-sensitive cbk1-as2 kinase mutant strain. inhibition, % at 50 µM. actives 1.8% (n = 190,000). AID 868;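 active means inhibition above a set limit, 3 SD over mean compound inhibition, cut at about 8.4% in these data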;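 further: inhibition rescues growth on 5-FOA so higher OD means more RAM inhibition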
L major viab: Leishmania major promastigote growth inhibition | AID 1063 | inhibition, % at 10 µM | Leishmania major promastigotes, resazurin fluorescence viability | actives 9% (n = 200,000); in the data active means inhibition above about 50%;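 further: promastigotes grown with compound for 44 hours at 28 °C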
ABCB1 block: human ABCB1 inhibition, ABCG2 as counter-screen | P08183 | CCRF-Adr cells, JC-1 efflux, flow cytometry | inhibition, % at 6.6 µM | actives 0.067% (n = 190,000); in the data active means inhibition above about 40%;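 further: higher value means more JC-1 retained so stronger ABCB1 efflux block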
Target sequence (P08183 whole entry, looked up): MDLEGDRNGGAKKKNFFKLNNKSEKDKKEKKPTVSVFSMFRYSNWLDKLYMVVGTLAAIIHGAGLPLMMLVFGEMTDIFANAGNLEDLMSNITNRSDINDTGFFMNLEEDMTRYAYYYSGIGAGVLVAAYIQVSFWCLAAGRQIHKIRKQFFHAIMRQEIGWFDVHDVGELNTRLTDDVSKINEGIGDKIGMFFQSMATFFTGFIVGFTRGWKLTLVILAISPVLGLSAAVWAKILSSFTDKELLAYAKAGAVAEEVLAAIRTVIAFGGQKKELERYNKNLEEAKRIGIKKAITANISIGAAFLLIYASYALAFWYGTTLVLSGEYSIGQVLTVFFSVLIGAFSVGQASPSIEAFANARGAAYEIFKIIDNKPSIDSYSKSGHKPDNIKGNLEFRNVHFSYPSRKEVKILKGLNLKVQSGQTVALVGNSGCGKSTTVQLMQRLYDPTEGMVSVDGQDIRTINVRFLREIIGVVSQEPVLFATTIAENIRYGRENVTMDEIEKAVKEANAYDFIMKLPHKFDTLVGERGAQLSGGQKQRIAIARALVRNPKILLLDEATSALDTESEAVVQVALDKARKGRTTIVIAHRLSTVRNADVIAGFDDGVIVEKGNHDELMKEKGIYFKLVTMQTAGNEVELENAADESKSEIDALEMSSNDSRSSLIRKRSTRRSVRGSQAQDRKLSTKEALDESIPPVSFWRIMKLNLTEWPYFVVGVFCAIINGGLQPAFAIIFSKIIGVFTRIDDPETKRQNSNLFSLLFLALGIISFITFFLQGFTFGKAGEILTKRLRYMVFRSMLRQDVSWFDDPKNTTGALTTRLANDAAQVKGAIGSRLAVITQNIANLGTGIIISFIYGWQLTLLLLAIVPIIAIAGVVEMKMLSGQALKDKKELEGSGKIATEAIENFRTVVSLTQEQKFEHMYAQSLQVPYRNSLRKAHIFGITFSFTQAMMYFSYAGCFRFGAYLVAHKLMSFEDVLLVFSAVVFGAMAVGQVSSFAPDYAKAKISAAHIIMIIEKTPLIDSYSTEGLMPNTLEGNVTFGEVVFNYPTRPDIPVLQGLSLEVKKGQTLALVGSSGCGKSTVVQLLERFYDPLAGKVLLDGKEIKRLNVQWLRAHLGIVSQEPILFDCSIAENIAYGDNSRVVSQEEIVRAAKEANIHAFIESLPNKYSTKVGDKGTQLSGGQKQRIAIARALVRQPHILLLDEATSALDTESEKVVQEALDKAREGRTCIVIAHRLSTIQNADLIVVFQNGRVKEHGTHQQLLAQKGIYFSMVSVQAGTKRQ
ABCG2 inh: inhibitors of human ABCG2 transporter, ABCB1 counter-screen | Q9UNQ0 | IgMXP3 cells, JC-1 efflux, flow cytometry | inhibition, % at 6.6 µM | actives 0.1% (n = 190,000) | AID 1325;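 active means inhibition above 80%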
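Assay system – ABCG2 IgMXP3 and barcoded ABCB1 CCRF-Adr cell mix · Input – 3 million cells/mL in well · Reagent – JC-1 fluorescent substrate · Compound – single test compound dose, 6.6 µM final · Timing – 10 min exposure at 25 °C with rotation, no wash · Detection – flow cytometry of retained JC-1 fluorescence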
WT yeast gro inh: growth inhibition of WT yeast, mitochondrial fusion screen; mitochondrial fusion phenotypic screen, WT strain; AID 1362; actives 2.1% (n = 190,000); inhibition, % at 10 µM; in the data active means inhibition above about 58%; tested in S. cerevisiae
Of the large screens only hits and unclear results are named; the others gave an inactive call. Sampled rows, rich in hits. Any-hit rate of the full collection: about 12%.

CC1(C)CC(=O)C2=C(C1)N=c1s/c(=C/c3ccc(F)c(F)c3)c(=O)n1C2c1ccc(F)cc1 (stereo not given)	L major viab 100.3, WT yeast gro inh 76.5
CC/C(=C\C1CCCCC1)C(NP(=O)(c1ccccc1)c1ccccc1)c1ccccc1 (stereo not given)	WT yeast gro inh 79
COC(=O)c1ccc(NC(=S)N2CCN(Cc3ccccc3)CC2)cc1	none
N#Cc1c(N)nc2c3c(sc(=N)c2c1N)NC(=O)CC3c1c(F)cccc1Cl (stereo not given)	RAM network inh 8.8, L major viab 100
C=C(C)Cn1c(C)cc(C)c(S(=O)(=O)c2cccc(C)c2)c1=O	L major viab 95.9
CCN1CCN(c2ccc(NC(=O)CCc3c(C)nc4c(-c5ccc(F)cc5)c(C)nn4c3C)cc2)CC1	L major viab 99
O=c1c2ccccc2nc(N/N=C/c2ccc(O)cc2)n1O	none
Cc1ccccc1OCCn1cc(C(=S)N2CCCC2)c2ccccc21	none (no result: RAM network inh, ABCB1 block, ABCG2 inh, WT yeast gro inh)
C1CCN(c2nc(N3CCCC3)nc(N3CCNCC3)n2)C1	L major viab 100
Cc1ccc2c(c1)cc(CN(Cc1cccnc1)C(=O)c1ccccc1)c1nnnn12	none
OCCN1CCN(c2cc(-c3ccccc3)c3ccccc3n2)CC1	L major viab 68.7
CC1CCN(C(=S)c2cn(Cc3ccccc3F)c3ccccc23)CC1	WT yeast gro inh 74
Cc1ccc(N(CC(=O)NCCSc2ccccn2)S(C)(=O)=O)cc1	none
O=C(C1CCN(Cc2ccc(OCc3ccccc3)cc2)CC1)N1CCCC1	none
c1ccc(-c2nnc3sc(-c4ccncc4)nn23)cc1	none
O=c1c2ccccc2nc(N/N=C/c2c(O)ccc3ccccc23)n1O	L major viab 100
S=C1NCCOCCOCCNC(=S)N2CCOCCOCCN1CCOCCOCC2	none
S=C(NCCCN1CCOCC1)Nc1ccc(Cl)cc1Cl	L major viab 99
O=C(CCCn1cnc([N+](=O)[O-])n1)Nc1cccc(Cl)c1Cl	L major viab 93.9
CCN(CC)S(=O)(=O)c1cc(NC(=O)COC(=O)c2sc3ccccc3c2Cl)ccc1C	L major viab 50
c1ccc(OCCn2cnc3ccccc32)cc1	L major viab 52
COc1ccc(C(CC(=O)Nc2cc(OC)cc(OC)c2)n2cccc2)cc1 (stereo not given)	L major viab 96.0
CCOC(=O)c1c(C)[nH]c(C(=O)OCC(=O)c2c(N)n(C)c(=O)n(C)c2=O)c1C	none
CC(C)c1ccc(OCC(=O)NCCO)cc1	none
CCC(CC)C(=O)c1c[nH]c(C(=O)NCCCN2CCOCC2)c1	WT yeast gro inh 81.9
C/C(=N\NC(=O)c1c[nH]c2ccccc12)c1ccco1	none
C/C(=N/NC(=O)c1sc(=S)n(C)c1C)c1ccccc1	none
Cc1cccc2cc(CN(Cc3nnnn3C3CCCCC3)C3CCCC3)c3nnnn3c12	L major viab 50.2
O=C(COC(=O)CNC(=O)c1sc2ccccc2c1Cl)Nc1cc(Cl)cc(Cl)c1	none
COc1ccc(C2CC(c3ccccc3)=NN2c2ccc(S(N)(=O)=O)cc2)cc1 (stereo not given)	RAM network inh 9.3, WT yeast gro inh 65.8
Cc1nc(N/N=C/c2ccc(O)cc2)c2cnn(-c3ccccc3)c2n1	L major viab 67.5
CSc1nnc(C)c(/C=C/NOCc2cccc(F)c2)n1	none
O=[N+]([O-])c1ccc(/C=N/NC(=S)Nc2ccccc2C(F)(F)F)o1	none
CC1CCN(S(=O)(=O)c2ccc3nc(-c4ccccn4)cc(C(=O)NCCN(C)Cc4ccccc4)c3c2)CC1	none
CC(=O)c1ccc(Nc2cc(C)nc3nc(C)nn23)cc1	none
CC(C)(C)c1cc[n+](CC(=O)Nc2cc(C(F)(F)F)ccc2N2CCOCC2)cc1	none
Cc1ccccc1C(=O)Nc1nc(=S)ss1	none
COc1cccc(C2c3c(C)nn(-c4ccc([N+](=O)[O-])cc4)c3N=C3C(=O)Nc4ccccc4N32)c1 (stereo not given)	L major viab 64.7
O=C(CN1C(=O)c2ccccc2S1(=O)=O)NC(Nc1ccccc1F)C(Cl)(Cl)Cl (stereo not given)	none
COC(=O)c1ccc(-n2c(C)cc(C(=O)CSc3cccc[n+]3[O-])c2C)cc1	L major viab 98
CN(Cc1ccccc1F)c1ccc(S(=O)(=O)N2CCCC2)cn1	L major viab 98.2
Cc1cccc(C(C(N)=O)c2ncc(C(F)(F)F)cc2Cl)c1 (stereo not given)	none
C=CCn1c(SCc2nc3sc4c(c3c(=O)[nH]2)CCCC4)nc2ccccc2c1=O	L major viab 84
CN(C)c1ccc(C(=S)N2CCCCCC2)cc1	L major viab 76
O=C1[C@H](CC[C@H](O)c2ccc(F)cc2)[C@@H](c2ccc(O)cc2)N1c1ccc(F)cc1	none (no result: RAM network inh, L major viab, ABCB1 block, ABCG2 inh)
C/C(=N\NC(=O)c1ccc(Cn2cc(Br)cn2)o1)c1cccc(NC(=O)C(C)C)c1	L major viab 89.6
O=C(NCCCN1CCOCC1)c1cc2c(s1)CSC2	L major viab 80.4
CCCc1sc(N)nc1-c1ccc(Cl)cc1	WT yeast gro inh 69.0
Cc1nc(NC(=O)c2ccccc2)sc1-c1csc(Nc2cccc(F)c2)n1	WT yeast gro inh 80
CC(C)Oc1ccc(C(=O)Nc2cccc3cccnc23)cc1	WT yeast gro inh 58.7
Cc1nn(CCOc2cccc(Br)c2)c(C)c1[N+](=O)[O-]	none
CCOc1ccc(NC(=O)NC(=O)N(C(C)C)S(C)(=O)=O)cc1	none
O=C(Nc1ccc(OC(=O)c2ccco2)cc1)c1ccco1	none
O=C1Nc2ccccc2/C1=C/C(=O)c1cccs1	L major viab 100.3 (no result: WT yeast gro inh)
COc1ccccc1NC(=O)Cn1c(CCC(=O)O)ccc1-c1ccc(C)cc1	none
N=c1n(CCN2CCOCC2)c2ccccc2n1CC(=O)c1ccc(Cl)c(Cl)c1	L major viab 66
O=C(NCc1ccc(F)cc1)c1nc(-c2cccs2)no1	RAM network inh 8.5
c1ccc(-c2nc(NCCCn3ccnc3)c3ccccc3n2)cc1	L major viab 53.8
CCOc1cc(C2C(C#N)=C(N)OC(C)=C2C(C)=O)c(Br)c(Br)c1OC(C)C (stereo not given)	L major viab 63.8
Cc1ccc(NC(=O)CN2C(=O)N/C(=C/c3ccc(N4CCOCC4)cc3)C2=O)cc1	RAM network inh 8.8
CC(=O)c1ccc(Nc2cc(C)nc3c(C)cc(C)cc23)cc1	L major viab 100
CSc1cccc(NC(=S)N2CCC(N(C)C(C)C)CC2)c1	L major viab 62
OCCN(Cc1ccccc1)C(=S)NC1CCCCC1	none
Cc1cc(CN2CCCC(CO)(Cc3cccc(Cl)c3)C2)n[nH]1 (stereo not given)	none
Cc1cc(C)nc(NC2=NCCN2C(=S)Nc2c(C)cccc2C)n1	none
c1cncc(-c2nc(NCC3COc4ccccc4O3)c3ccccc3n2)c1 (stereo not given)	L major viab 77.0, WT yeast gro inh 67.5
CC(C)C(C)NC(=O)COc1ccc(OCc2ccccc2)cc1 (stereo not given)	none
